From ChEMBL document CHEMBL1139898, “Structural effects on the phosphorylation of 3-substituted 1-beta-D-ribofuranosyl-1,2,4-triazoles by human adenosine kinase” (Bioorg Med Chem Lett, 2007)
Activity calls are given as the source filed them. The rule behind the calls is not given here.

Key:
[1] = target: Adenosine kinase (Homo sapiens) (UniProt P55263); test: Activity of human adenosine kinase relative to ribavirin; parameters: concentration or dose not given beside the values
How it was run: (§1)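 Aliquots at 0, 1, 2, 4 h quenched with perchloric acid, neutralized, monophosphate resolved by anion-exchange HPLC (ammonium phosphate gradient), UV at λmax; conversion kept <10%, linear.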

[2] = target: Adenosine kinase (Homo sapiens) (UniProt P55263); test: Inhibition of human adenosine kinase ribavirin phosphorylation activity
How it was run: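 Human adenosine kinase (clone 20-1) in Hepes pH 6.0 buffer with KCl, MgCl₂, 1 mM ATP, BSA, deoxycoformycin at 37 °C; 0.1 μM ribavirin initial substrate with test compound at 400 μM; ribavirin monophosphate formation followed by timed aliquots, acid quench and anion-exchange HPLC with UV detection.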

[3] = target: Adenosine kinase (Homo sapiens) (UniProt P55263); test: Specific activity of human adenosine kinase; how it was run: as §1

Chain of Adenosine kinase (Homo sapiens) (P55263 2-362 limits assumed): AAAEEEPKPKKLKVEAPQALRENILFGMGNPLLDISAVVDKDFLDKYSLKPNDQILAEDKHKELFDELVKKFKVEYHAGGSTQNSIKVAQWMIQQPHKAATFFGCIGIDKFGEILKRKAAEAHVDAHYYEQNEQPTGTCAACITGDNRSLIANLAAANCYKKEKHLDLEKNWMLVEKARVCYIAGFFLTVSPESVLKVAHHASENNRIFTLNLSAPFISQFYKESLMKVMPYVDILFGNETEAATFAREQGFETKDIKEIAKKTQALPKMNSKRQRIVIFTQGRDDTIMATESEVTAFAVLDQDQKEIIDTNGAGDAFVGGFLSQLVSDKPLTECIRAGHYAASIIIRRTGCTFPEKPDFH

| Structure (SMILES) | Activity [1] | Activity [2] | Activity [3] |
| --- | --- | --- | --- |
| COC(=N)c1ncn([C@@H]2O[C@H](CO)[C@@H](O)[C@H]2O)n1 | < 2% | inactive | < 4 nmol/mg/h |
| NC(=O)c1ncn([C@@H]2O[C@H](CO)[C@@H](O)[C@H]2O)n1 | – | – | 203 nmol/mg/h |
| C/N=C(/N)c1ncn([C@@H]2O[C@H](CO)[C@@H](O)[C@H]2O)n1 | 5% | inactive | 11 nmol/mg/h |
| CC(=O)Nc1ncn([C@@H]2O[C@H](CO)[C@@H](O)[C@H]2O)n1 | < 2% | inactive | < 4 nmol/mg/h |
| O=[N+]([O-])c1ncn([C@@H]2O[C@H](CO)[C@@H](O)[C@H]2O)n1 | 18% | inactive | 36 nmol/mg/h |
| CNC(=O)c1ncn([C@@H]2O[C@H](CO)[C@@H](O)[C@H]2O)n1 | 9% | inactive | 19 nmol/mg/h |
| CC(=O)c1ncn([C@@H]2O[C@H](CO)[C@@H](O)[C@H]2O)n1 | 10% | inactive | 20 nmol/mg/h |
| O=C(O)c1ncn([C@@H]2O[C@H](CO)[C@@H](O)[C@H]2O)n1 | < 2% | inactive | < 4 nmol/mg/h |
